IDE cell inh: inhibitors of human insulin-degrading enzyme in cells; hit rate 0.41% among 320,000; inhibition, % at 5.59 µM; HEK cells, FAbetaB cleavage, fluorescence polarization; AID 434962;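 active = percent inhibition above the average of all tested compounds plus 3 SD, set per screening campaign, cut at about 16% in these data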;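 also: IDE supplied by intact live HEK cells; FP after avidin binding of uncleaved biotin substrate so inhibition keeps polarization high; 0% = DMSO wells and 100% = 60 µM reference IDE inhibitor Ii1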
CSN deneddyl inh: blocks human CSN-mediated cullin deneddylation. hit rate 0.38% among 360,000. AID 651999. inhibition, % at 12.5 µM. Purified CSN, SCF-Nedd8-OG deneddylation, fluorescence polarization. Q92905;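 active = pattern-corrected inhibition above about 35%, with an unprinted fluorescence ratio check between 0.5 and 1.5, limit read from the data, passing the limit was not always enough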;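 also: 0% = enzyme with substrate and 100% = substrate without enzyme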
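Assay system: purified human Csn5 enzyme expressed in HEK293T cells; Input: 0.24 nM Csn5 enzyme, final concentration; Reagent: 10 nM SCFSkp2-Nedd8OG; Compound dosing: 12.5 µM single point; Times: reaction 90 min, room temperature; Technique: fluorescence polarization readout.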
HNF4A DNA FP: change in binding of human HNF4 alpha to DNA; P41235; HNF4a-FITC DNA binding, fluorescence polarization, 1 h; activity change, % at 10 µM; hit rate 0.3% among 360,000; AID 1224865; in the data active = activity change above about 30%, passing the limit was not always enough
TPT1 inh: C. albicans TPT1 enzyme inhibition | recombinant caTPT1, FP RNA substrate dephosphorylation | inhibition, % at 5 µM | hit rate 0.81% among 300,000 | AID 1962;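 active = inhibition above the mean of all tested compounds plus 3 SD, set per screening campaign, cut at about 24% in these data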;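 also: plate controls were DMSO alone for no effect and ferristatin control at 100 nM for full effect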
IDE act: activators of human insulin-degrading enzyme in cells | P14735 | HEK cells, FAbeta-B cleavage, fluorescence polarization; 0% vehicle, 100% cell-free pure enzyme wells | activation, % at 5.96 µM | hit rate 0.073% among 340,000 | AID 493087;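 active = activation above the mean of all tested compounds plus 3 SD, set per screening campaign, cut at about 17% in these data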
Rpn11 block: inhibitors of human proteasome Rpn11 | O00487 | human 26S proteasome, Ub4-pepOG fluorescence polarization; 20S core pre-blocked with epoxomicin | calls only at 20 µM | hit rate 0.59% among 360,000 | AID 588493;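 active = inhibition at 20 µM, scaled to each plate's controls, above about 33%, limit read from the data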
Target sequence (O00487 whole entry, looked up): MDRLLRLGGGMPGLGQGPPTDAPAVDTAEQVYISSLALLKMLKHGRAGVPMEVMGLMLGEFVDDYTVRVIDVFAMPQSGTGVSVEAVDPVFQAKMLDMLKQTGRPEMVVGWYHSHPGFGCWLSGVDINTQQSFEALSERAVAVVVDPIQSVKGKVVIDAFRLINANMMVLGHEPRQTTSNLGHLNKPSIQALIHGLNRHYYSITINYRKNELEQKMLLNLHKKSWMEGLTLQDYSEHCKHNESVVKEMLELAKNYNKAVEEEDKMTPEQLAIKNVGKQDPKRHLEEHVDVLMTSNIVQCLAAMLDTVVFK
TPT1 inh confirm: TPT1 (C. albicans) inhibition, confirmation; shares compounds with TPT1 inh; recombinant caTPT1, fluorescence polarization, RNase T1 coupled; inhibition, % at 5 µM; hit rate 74% among 2,400;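 active = inhibition above the primary screen limit, the mean inhibition of all tested compounds plus 3 SD, cut at about 25% in these data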
RNase T1 inh: blocks Aspergillus oryzae RNase T1, a TPT1 counter-screen; shares compounds with TPT1 inh; RNase T1 cleavage, fluorescence polarization, 1536-well; inhibition, % at 5 µM; hit rate 83% among 2,400; AID 2153;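 active = inhibition above the solvent-only control well mean plus 3 SD, limit set per screening run, cut at about 23% in these data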;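 also: plate controls were DMSO wells with enzyme for no effect and wells without RNase T1 for full effect; inhibitors block cleavage so intact labeled substrate keeps polarization high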
Target sequence (P00651 whole entry, looked up): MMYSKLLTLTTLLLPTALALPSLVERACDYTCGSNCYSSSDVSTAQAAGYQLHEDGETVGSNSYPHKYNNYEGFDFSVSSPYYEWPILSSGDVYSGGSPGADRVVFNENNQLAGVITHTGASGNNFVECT
IDE cell inh cf: confirmation of human insulin-degrading enzyme inhibitors in cells | shares compounds with IDE cell inh | HEK cells, FAbetaB cleavage, fluorescence polarization | inhibition, % at 5.59 µM | hit rate 51% among 1,200 | AID 435028;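 active = mean inhibition across triplicate wells above the cutoff set by the earlier primary insulin-degrading enzyme screen, cut at about 16% in these data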;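 also: 0% = DMSO wells and 100% = 60 µM reference IDE inhibitor Ii1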
HEK cytotox: counter-screen for IDE inhibitors: cytotoxicity in HEK cells; shares compounds with IDE cell inh; HEK293 cytotoxicity, ATP luminescence; inhibition, % at 5.59 µM; hit rate 28% among 1,200; AID 449730; in the data active = inhibition above about 22%;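 also: 0% = vehicle wells and 100% = reference cytotoxic drug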
Rpn11 confirm: confirmation of human proteasome Rpn11 inhibitors; shares compounds with Rpn11 block; purified human 26S proteasome, Ub4-pepOG fluorescence polarization; proteasome pretreated with epoxomicin; inhibition, % at 20 µM; hit rate 29% among 1,900
MMP-2 counter-1: counter-screen for RPN11 inhibitors: inhibition of human MMP-2 | shares compounds with Rpn11 block | recombinant MMP-2, FRET peptide cleavage fluorescence | inhibition, % at 20 µM | hit rate 4% among 1,900 | AID 602330;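 also: human MMP-2 activated beforehand with APMA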
Thrombin inh: thrombin (bovine) inhibition counter-screen; bovine thrombin cleavage of Ub4-pepOG, fluorescence polarization; shares compounds with Rpn11 block; inhibition, % at 20 µM; hit rate 13% among 1,900;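 active = mean inhibition at least 40% at 20 µM, or signal 3 deviations below plate average, so some actives read negative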;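 also: plate controls were thrombin with DMSO for no effect and buffer wells lacking thrombin for full effect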
CSN deneddyl val: Csn5 (human) deneddylation inhibition, single-concentration validation | shares compounds with CSN deneddyl inh | Csn5 deneddylation of SCF-Nedd8OG, fluorescence polarization, 90 min | inhibition, % at 16.6 µM | hit rate 62% among 540 | AID 720654; in the data active = inhibition above about 50%;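 also: 0% = DMSO with enzyme and 100% = no enzyme wells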
MMP-2 counter-2: MMP-2 (human) inhibition, counter-screen for CSN hits | shares compounds with CSN deneddyl inh | recombinant MMP-2, FRET substrate fluorescence, 60 min | inhibition, % at 16.6 µM | hit rate 33% among 540;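 active = corrected plate-normalized z-score of 5 or more, or -5 or less, or inhibition of 15% or more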;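 also: plate controls were DMSO wells with enzyme for no effect and buffer wells lacking MMP-2 for full effect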
Thrombin cntr: counter-screen for CSN deneddylation inhibitors: bovine thrombin inhibition | hit rate 49% among 540 | inhibition, % at 16.6 µM | bovine thrombin cleavage of Ub4-pepOG, fluorescence polarization | shares compounds with CSN deneddyl inh | AID 720656;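 active = inhibition at or above a set limit, with a fluorescence interference ratio between 0.5 and a set maximum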
HNF4A confirm: change in binding of human HNF4 alpha to DNA, retest; shares compounds with HNF4A DNA FP; HNF4A-FITC DNA binding, fluorescence polarization, 1 h; hit rate 99% among 210; activity change, % at 12.5 µM; call rule not given here
An asterisk follows results filed as active; i = inactive; . = no result given; + = active, no number. Only some compounds are listed: those with a hit (about 1.7% of all), similar ones and a draw of the others. Rule as the data show it, unless noted: active = inhibition above about 40%; inactive = the rest.

SMILES	IDE cell inh	CSN deneddyl inh	HNF4A DNA FP	TPT1 inh	IDE act	Rpn11 block	TPT1 inh confirm	RNase T1 inh	CSN deneddyl val	MMP-2 counter-2	Thrombin cntr	others
O=C1NC(=O)N(Cc2ccccc2)C(=O)/C1=C/C=C/c1ccco1	7	121*	42*	75*	-21	.	50*	68*	71*	3	22*
Cc1cccc(N2C(=O)/C(=C/N3CCN(C(=O)c4ccco4)CC3)C(=O)NC2=S)c1	-1	14	9	30*	5	+	13	15	.	.	.	Rpn11 confirm=19;MMP-2 counter-1=10;Thrombin inh=14
Cc1cc(C)cc(N2C(=O)NC(=O)/C(=C\c3cccn3-c3ccccc3)C2=O)c1	6	-10	-2	2	0	i	.	.	.	.	.
COc1ccc(/C=C2/C(=O)N(Cc3ccco3)C(=O)N(C(C)C)C2=O)cc1	1	99*	24	57*	-5	+	13	18	1	11	56*
CC(C)N1C(=O)/C(=C/C=C/c2ccco2)C(=O)N(Cc2ccco2)C1=O	7	79*	9	95*	-11	+	54*	65*	25	12	27*	Rpn11 confirm=49*;MMP-2 counter-1=19;Thrombin inh=41*
c1cncc(CNCCc2ccc3c(c2)OCO3)c1	-3	-1	0	0	7	i	.	.	.	.	.
COC(=O)C1=Nc2ccccc2/C1=C\c1c(O)n(-c2ccc(OC)cc2)c(=O)[nH]c1=O	0	4	3	11	4	i	.	.	.	.	.
N#CC(C#N)=Cc1ccc(N2CCOCC2)cc1	-7	5	-1	9	-9	i	.	.	.	.	.
CC(=O)NCC1=C(c2cccc3ccccc23)C[C@@H]2CC[C@H]1N2Cc1ccco1	.	-4	-4	.	.	i	.	.	.	.	.
CCn1c(O)c(N=Nc2ccc(S(=O)(=O)N3CCOCC3)cc2)c(=O)n(CC)c1=S	0	0	5	6	1	i	.	.	.	.	.
O=c1[nH]c(=O)n(Cc2ccccc2)c(O)c1C=NCCCO	4	31	35*	48*	2	.	62*	76*	.	.	.	HNF4A confirm=61*
COc1ccc(CN2C(=O)NC(=O)/C(=C/c3ccc([N+](=O)[O-])s3)C2=O)cc1	10	42*	3	27*	-17	+	56*	72*	35	12	4
O=C(N/N=C/c1c(O)n(CCc2ccccc2)c(=O)[nH]c1=O)c1ccncc1	5	-1	12	7	-6	i	.	.	.	.	.
COc1cccc(-c2nn(CCC#N)cc2C(=O)Nc2ccccc2Cl)c1	.	1	0	.	1	i	.	.	.	.	.
O=Cc1c(C(=O)O)n(Cc2ccccc2Cl)c2ccccc12	-1	2	2	5	1	i	.	.	.	.	.
COc1cc(OC)c(OC)cc1/C=C1\C(=O)NC(=O)N(Cc2ccccc2)C1=O	6	-1	6	13	2	i	.	.	.	.	.
O=C1NC(=O)N(Cc2ccc(F)cc2)C(=O)/C1=C\c1ccc(N2CCCC2)cc1	8	38*	-2	82*	-3	.	104*	117*	98*	1	6
Cc1cc(C)cc(N2C(=O)/C(=C\c3ccc(N4CCN(C)CC4)o3)C(=O)NC2=S)c1	8	76*	121	140*	.	.	151*	141*	103*	-48*	-59
COc1cccc(N2C(=O)/C(=C/c3ccc(C)o3)C(=O)NC2=S)c1	5	37*	11	35*	1	.	35*	44*	88*	32*	26*
C=CCn1c(O)c(/C=C/C=Nc2ccccc2)c(=O)[nH]c1=O	18*	24	33	84*	-1	+	107*	129*	.	.	.	IDE cell inh cf=11;HEK cytotox=6;Rpn11 confirm=98*;MMP-2 counter-1=-59;Thrombin inh=-47
O=c1[nH]c(=S)n(-c2ccccc2)c(O)c1/C=N/N1CCCCC1c1cccnc1 (configuration not stated)	11	37*	36*	30*	-5	.	21	31*	.	.	.	HNF4A confirm=61*
COc1ccc(CN2C(=O)NC(=O)/C(=C\c3ccco3)C2=O)cc1	9	62*	-6	80*	-9	+	33*	47*	.	20*	15*	Rpn11 confirm=122*;MMP-2 counter-1=20;Thrombin inh=22
COCCN1C(=O)NC(=O)/C(=C\c2ccc(F)cc2)C1=O	3	-2	1	3	-2	i	.	.	.	.	.
CCN(CC)c1ccc(/C=C2/C(=O)NC(=O)N(Cc3ccco3)C2=O)cc1	-1	63*	2	48*	-8	i	94*	107*	56*	19*	0
O=C(N/N=C/c1c(O)n(-c2cccc3ccccc23)c(=O)[nH]c1=O)c1ccncc1	6	32	39*	45*	-4	.	51*	66*	.	.	.	HNF4A confirm=49*

Screens from PubChem.
